This is a sample that favours compounds with a hit; in the whole collection about 2.5% have one here.
TRPC6 activator: activators of mouse TRPC6 channel; Q61143; HEK293-TRPC6 membrane potential dye fluorescence; stronger effect = higher value; B-score at 10 µM; 310,000 compounds, 0.13% hits;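 active = B-score of the integrated fluorescence ratio above library mean plus 3 SD, and starting fluorescence ratio within library mean plus 5 SD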;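 note: higher score means more depolarization so channel activation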
Target sequence (Q61143 whole entry, looked up): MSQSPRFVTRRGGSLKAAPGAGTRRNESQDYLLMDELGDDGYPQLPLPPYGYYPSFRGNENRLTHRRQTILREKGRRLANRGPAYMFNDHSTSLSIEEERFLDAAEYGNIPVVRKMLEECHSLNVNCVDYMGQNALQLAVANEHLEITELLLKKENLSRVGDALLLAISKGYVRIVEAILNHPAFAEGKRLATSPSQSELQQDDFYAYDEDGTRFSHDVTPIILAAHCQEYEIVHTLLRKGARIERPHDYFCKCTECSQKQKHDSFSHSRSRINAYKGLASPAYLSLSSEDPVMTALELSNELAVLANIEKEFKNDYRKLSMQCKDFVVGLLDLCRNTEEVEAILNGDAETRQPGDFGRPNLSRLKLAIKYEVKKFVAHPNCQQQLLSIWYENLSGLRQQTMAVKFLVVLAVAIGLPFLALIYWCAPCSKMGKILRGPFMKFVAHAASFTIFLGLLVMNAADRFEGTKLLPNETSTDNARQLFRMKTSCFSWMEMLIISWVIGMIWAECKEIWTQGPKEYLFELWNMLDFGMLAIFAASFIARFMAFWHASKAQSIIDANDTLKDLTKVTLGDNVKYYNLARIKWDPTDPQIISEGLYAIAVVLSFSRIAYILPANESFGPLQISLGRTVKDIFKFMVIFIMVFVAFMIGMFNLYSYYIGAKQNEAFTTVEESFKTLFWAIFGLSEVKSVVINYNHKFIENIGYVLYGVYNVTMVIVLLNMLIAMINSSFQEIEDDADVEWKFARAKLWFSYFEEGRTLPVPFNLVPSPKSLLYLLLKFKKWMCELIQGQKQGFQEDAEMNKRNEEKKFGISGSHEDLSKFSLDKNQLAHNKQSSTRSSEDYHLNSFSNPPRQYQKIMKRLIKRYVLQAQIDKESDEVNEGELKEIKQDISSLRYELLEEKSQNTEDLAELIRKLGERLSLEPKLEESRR
Pemphigus Ab inh: blocks pemphigus antibody binding to human desmoglein-3; P32926; 310,000 compounds, 0.48% hits; binding (percent of control), % at 10 µM; DSG3-coupled beads, scFv-anti-DSG3-GFP binding, flow cytometry; stronger effect = lower value;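 active = binding more than 3 SD below its plate's average and above zero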
TRPC4 agonist: opens the mouse TRPC4 cation channel. Q9QUQ5. HEK293 TRPC4beta/mu-opioid, Fluo4 calcium fluorescence; stronger effect = higher value. B-score at 10 µM. 310,000 compounds, 0.49% hits. AID 2237;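 active = B-score above 5 SD of library B-scores, and initial fluorescence ratio not above library mean plus 5 SD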;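 note: positive B-score marks a calcium rise read as TRPC4 activation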
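Material: HEK293 stable line with TRPC4beta plus mu-opioid receptor; technique: Fluo4 calcium-sensitive dye fluorescence, kinetic, 1 Hz baseline; timing: Fluo4 dye loading 45 min at room temperature, 110 s recording; controls: assay buffer as low control, maximal DAMGO as high control; read-out: integrated baseline-normalised fluorescence ratio, converted to per-well B score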
TRPC4 PAM: allosteric potentiators of mouse TRPC4 channel | Q9QUQ5 | HEK293 TRPC4beta/mu-opioid, DAMGO EC20, Fluo-4 Ca2+ flux; stronger effect = higher value | B-score at 10 µM | 310,000 compounds, 0.42% hits | AID 2227;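 active = B-score of calcium response area above 5 SD of library B-scores, with initial fluorescence ratio within 5 SD of library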;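 note: B-score of integrated fluorescence ratio over time as area under calcium response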
TRPC6 inhibitor: blocks the mouse TRPC6 cation channel; 310,000 compounds, 1.1% hits; Q61143; AID 2553; HEK293-TRPC6, membrane potential dye, ACh-evoked depolarization; stronger effect = lower value; B-score at 10 µM;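 active = B-score under library mean minus 3 SD, initial fluorescence not abnormally high, positive integrated signal ratio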;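 note: B-score derived from integrated fluorescence ratio over the kinetic read; more negative B-score means stronger inhibition of depolarization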
TRPC4 inh: TRPC4 (mouse) channel inhibition; B-score at 10 µM; Q9QUQ5; 300,000 compounds, 0.39% hits; AID 2247; HEK293 TRPC4beta/mu-opioid, DAMGO-evoked Fluo4 calcium flux; stronger effect = lower value;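 active = B-score over 3 SD under the library average, no early fluorescence shift, positive overall ratio signal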
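Assay system – HEK293 line stably carrying TRPC4beta and mu-opioid receptor · Doses – single dose · Detection – Fluo4 calcium-dye fluorescence, kinetic read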
HEK293 TRPC6 ctr: counter-screen for TRPC6 modulators: effect in parental HEK293 cells. shares compounds with TRPC6 inhibitor. membrane potential dye fluorescence. membrane potential signal change, % at 10 µM. 2,400 compounds, 51% hits. AID 488924;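 active = membrane potential signal moves up or down beyond 5 SD from buffer-only wells, on both duplicate plates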
HEK293 MPD ctr 2: parental HEK293 nonspecific activity of TRPC6 modulators, second screen; AID 488926; 2,400 compounds, 14% hits; shares compounds with TRPC6 inhibitor; inhibition, % at 10 µM; membrane potential dye fluorescence; after compound, maximal acetylcholine stimulation;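 active = membrane potential signal drops by more than 5 SD from the mean control signal, in both duplicate plates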;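 note: plate controls were acetylcholine ECmax control wells for no effect and buffer only wells for full effect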
TRPC4 ctr mod: selectivity of TRPC6 modulators against mouse TRPC4. shares compounds with TRPC6 inhibitor. HEK293 TRPC4/mu-opioid, membrane potential fluorescence. percent change from control (negative = decrease, positive = increase), % at 10 µM. 2,400 compounds, 69% hits. AID 488927;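 active = membrane potential signal moved up or down beyond 5 SD of buffer control wells, in both duplicate plates, actives on both sides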;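 note: plate controls were assay buffer wells for no effect and DAMGO maximal-effect wells for full effect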
TRPC4/MOR inh 2: second check of whether TRPC6 modulators also affect mouse TRPC4; shares compounds with TRPC6 inhibitor; HEK293 TRPC4/mu-opioid, membrane potential dye fluorescence; stimulated with maximal-effect DAMGO; inhibition, % at 10 µM; 2,400 compounds, 55% hits; AID 488928;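 active = drop in membrane potential signal beyond 5 SD of the control wells in both duplicate plates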;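 note: TRPC4 counter screen for TRPC6 hits run under conditions tuned for TRPC6 not TRPC4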
TRPC6 inh conf: confirmation of mouse TRPC6 inhibitors | 3,300 compounds, 43% hits | shares compounds with TRPC6 inhibitor | inhibition, % at 10 µM | HEK293-TRPC6, membrane potential dye, ACh-evoked depolarization;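 active = fluorescence ratio falls more than 5 SD below the full-stimulation control mean, in both duplicate runs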;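 note: integrated fluorescence ratio of peak minus minimum over baseline after agonist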
TRPC6 act conf: confirmation of mouse TRPC6 activators. shares compounds with TRPC6 inhibitor. HEK293-TRPC6 membrane potential dye fluorescence, FDSS. activation, % at 10 µM. 2,800 compounds, 11% hits;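 active = ratio signal rise beyond 5 SD above unstimulated control wells' mean, seen in both duplicate runs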;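 note: plate controls were buffer EC0 wells for no effect and acetylcholine ECmax response for full effect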
The depositor's hits bear a star.

O=C(CN1CCN(Cc2ccccc2)CC1)Nc1cccc(S(=O)(=O)N2CCCCCC2)c1 was read as TRPC6 activator inactive, Pemphigus Ab inh 96, TRPC4 agonist inactive, TRPC4 PAM inactive, TRPC6 inhibitor inactive and TRPC4 inh inactive.
Screening Cc1cc([N+](=O)[O-])ccc1NCc1ccco1 returned TRPC6 activator inactive, Pemphigus Ab inh 101, TRPC4 agonist inactive, TRPC4 PAM inactive, TRPC6 inhibitor inactive and TRPC4 inh -6*.
For CNC(=S)N1CCN=C1Nc1nc(C)cc(C)n1 the results were TRPC6 activator inactive, Pemphigus Ab inh 104, TRPC4 agonist inactive, TRPC4 PAM inactive, TRPC6 inhibitor inactive and TRPC4 inh inactive.
Screening Cc1cccc(C)c1NC(=O)CN(C)C(=O)C1CC(=O)N(c2cccc3ccccc23)C1 (configuration not stated) returned Pemphigus Ab inh 98.
Screening COc1ccc(CNC2CCCc3ccccc32)c(OC)c1 (configuration not stated) returned TRPC6 activator inactive, Pemphigus Ab inh 123, TRPC4 agonist inactive, TRPC4 PAM inactive, TRPC6 inhibitor -6*, TRPC4 inh inactive, HEK293 TRPC6 ctr 218%*, HEK293 MPD ctr 2 inactive, TRPC4 ctr mod 53%*, TRPC4/MOR inh 2 63%* and TRPC6 inh conf 64%*.
Screening O=S(=O)(c1ccc(Cl)c(NC(=S)N/N=C/c2ccc(O)cc2)c1)N1CCOCC1 returned TRPC6 activator inactive, Pemphigus Ab inh 94, TRPC4 agonist inactive, TRPC4 PAM inactive, TRPC6 inhibitor -9.1*, TRPC4 inh inactive, HEK293 TRPC6 ctr inactive, HEK293 MPD ctr 2 inactive, TRPC4 ctr mod inactive, TRPC4/MOR inh 2 inactive, TRPC6 inh conf inactive and TRPC6 act conf inactive.
`c1ccc2nc3ccccc3nc2c1` gave TRPC6 activator inactive, Pemphigus Ab inh 100, TRPC4 agonist inactive, TRPC4 PAM inactive, TRPC6 inhibitor inactive and TRPC4 inh inactive.
`COc1ccc(C(=O)N/N=C/c2sc3ccccc3c2O)cc1` gave TRPC6 activator 12*, Pemphigus Ab inh 101, TRPC4 agonist inactive, TRPC4 PAM inactive, TRPC6 inhibitor inactive, TRPC4 inh inactive, HEK293 TRPC6 ctr active, HEK293 MPD ctr 2 active, TRPC4 ctr mod 112%*, TRPC4/MOR inh 2 40%* and TRPC6 act conf 198%*.
`CC(=O)N1CCN(C2=Nc3cccc4cccc2c34)CC1` gave TRPC6 activator inactive, Pemphigus Ab inh 108, TRPC4 agonist inactive, TRPC4 PAM inactive, TRPC6 inhibitor -8.1*, TRPC4 inh inactive, HEK293 TRPC6 ctr -226%*, HEK293 MPD ctr 2 inactive, TRPC4 ctr mod -97%*, TRPC4/MOR inh 2 48%*, TRPC6 inh conf 57%* and TRPC6 act conf inactive.
`CCOc1ccc(OCC(=O)OCC(=O)N(CC(C)C)c2c(N)n(Cc3ccccc3)c(=O)[nH]c2=O)cc1` gave TRPC6 activator inactive, Pemphigus Ab inh inconclusive, TRPC4 agonist inactive, TRPC4 PAM inactive, TRPC6 inhibitor inactive and TRPC4 inh inactive.
For CCOc1ccccc1N1C(=O)c2ccc(S(=O)(=O)c3ccc(C(=O)O)cc3)cc2C1=O the results were TRPC6 activator inactive, Pemphigus Ab inh 100, TRPC4 agonist inactive, TRPC4 PAM inactive, TRPC6 inhibitor inactive and TRPC4 inh inactive.
O=C(Nc1ccc(N2CCOCC2)cc1)c1ccc(Cl)nc1 was read as TRPC6 activator inactive, Pemphigus Ab inh 96, TRPC4 agonist inactive, TRPC4 PAM inactive, TRPC6 inhibitor inactive and TRPC4 inh inactive.
`O=C(Nc1cc(S(=O)(=O)N2CCOCC2)ccc1N1CCOCC1)c1cccc(Cl)c1` gave Pemphigus Ab inh 95.
For NCc1cc2c3c(c1)CCCN3CCC2 the results were TRPC6 activator inactive, Pemphigus Ab inh 89, TRPC4 agonist inactive, TRPC4 PAM inactive, TRPC6 inhibitor -5.7*, TRPC4 inh inactive, HEK293 TRPC6 ctr inactive, HEK293 MPD ctr 2 inactive, TRPC4 ctr mod inactive, TRPC4/MOR inh 2 inactive, TRPC6 inh conf inactive and TRPC6 act conf inactive.
For COc1ccc(C2=NCCc3cc(OC)c(OC)cc32)cc1OC the results were TRPC6 activator inactive, Pemphigus Ab inh 99, TRPC4 agonist inactive, TRPC4 PAM inactive, TRPC6 inhibitor -7.4*, TRPC4 inh inactive, HEK293 TRPC6 ctr -410%*, HEK293 MPD ctr 2 inactive, TRPC4 ctr mod -70%*, TRPC4/MOR inh 2 62%*, TRPC6 inh conf 63%* and TRPC6 act conf inactive.
`Cc1nc(CN2CCN(Cc3nc(C(c4ccccc4)c4ccccc4)no3)CC2)cs1` gave TRPC6 activator inactive, Pemphigus Ab inh 104, TRPC4 agonist inactive, TRPC4 PAM inactive, TRPC6 inhibitor -6.4*, TRPC4 inh inactive, HEK293 TRPC6 ctr 101%*, HEK293 MPD ctr 2 inactive, TRPC4 ctr mod 10%*, TRPC4/MOR inh 2 inactive and TRPC6 inh conf 48%*.
